Results published in ChEMBL document CHEMBL3804789, “5-Ene-4-thiazolidinones induce apoptosis in mammalian leukemia cells” (Eur J Med Chem, 2016).
One block for each molecule: values may come before it. The source made the active and inactive calls. No cut-off for these calls is given here.

Experiments:
[1] = (§1) Antiproliferative activity against human HL60 cells after 72 hrs by MTT assay; format: functional, cell-based; conditions: HL-60, 72 h
In short: (§2)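 MTT viability after 72 h continuous exposure. Cells seeded 24 h beforehand at 2,000/well (adherent) or 10,000/well (suspension), then given 0, 0.01, 0.1, 0.5, 1.0 or 10.0 μM compound diluted from 10 mM DMSO stock into RPMI or DMEM with 10% FBS, 37°C, 5% CO2. IC50 taken as concentration killing 50% of cells versus untreated culture.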

[2] = Antiproliferative activity against human SKOV3 cells after 72 hrs by MTT assay; format: functional, cell-based; conditions: SK-OV-3, 72 h; in short: as §2
Jurkat = experiment: Antiproliferative activity against human Jurkat cells after 72 hrs by MTT assay; format: functional, cell-based; in short: as §2
HL-60 [3] = experiment: Antiproliferative activity against human HL60 cells at 0.01 to 10 uM by MTT assay; format: functional, cell-based; conditions: TDE = time-dependent effect
In short: (§3)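 MTT viability: cells seeded 24 h at 2,000 (adherent) or 10,000 (suspension) per well, then exposed 72 h to 0.01-10.0 μM (0, 0.01, 0.1, 0.5, 1.0, 10.0 μM), diluted from 10 mM DMSO stock into medium with 10% FBS. IC50 is concentration killing 50% of cells relative to untreated control.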

HL-60 [4] = experiment: Induction of apoptosis in human HL60 cells assessed as apoptotic cells at 0.1 to 1 uM after 48 hrs by Annexin V-FITC/propidium iodide staining based fluorescence microscopic analysis; format: functional, cell-based
In short: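 HL-60 cells treated 48 h, pelleted at 2,000 rpm, washed twice in PBS and incubated 15 min in Annexin V binding buffer with 1/20 volume FITC-Annexin V and PI (20.0 μg/mL). Cells examined by fluorescence microscopy on duplicate slides, >500 cells counted per sample.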

L1210 = experiment: Antiproliferative activity against mouse L1210 cells after 72 hrs by MTT assay; format: functional, cell-based; conditions: L1210, 72 h; in short: as §2
HL60/ADR [5] = experiment: Antiproliferative activity against human HL60/ADR cells at 0.01 to 10 uM by MTT assay; format: functional, cell-based; conditions: TDE = time-dependent effect; in short: as §3
[6] = target: T1, Retinoblastoma-associated protein (Homo sapiens) (UniProt P06400); experiment: Inhibition of retinoblastoma protein phosphorylation in human HL60 cells at 0.1 to 1 uM after 48 hrs by Western blot analysis; format: cell-based; conditions: HL-60
T1 sequence (whole entry): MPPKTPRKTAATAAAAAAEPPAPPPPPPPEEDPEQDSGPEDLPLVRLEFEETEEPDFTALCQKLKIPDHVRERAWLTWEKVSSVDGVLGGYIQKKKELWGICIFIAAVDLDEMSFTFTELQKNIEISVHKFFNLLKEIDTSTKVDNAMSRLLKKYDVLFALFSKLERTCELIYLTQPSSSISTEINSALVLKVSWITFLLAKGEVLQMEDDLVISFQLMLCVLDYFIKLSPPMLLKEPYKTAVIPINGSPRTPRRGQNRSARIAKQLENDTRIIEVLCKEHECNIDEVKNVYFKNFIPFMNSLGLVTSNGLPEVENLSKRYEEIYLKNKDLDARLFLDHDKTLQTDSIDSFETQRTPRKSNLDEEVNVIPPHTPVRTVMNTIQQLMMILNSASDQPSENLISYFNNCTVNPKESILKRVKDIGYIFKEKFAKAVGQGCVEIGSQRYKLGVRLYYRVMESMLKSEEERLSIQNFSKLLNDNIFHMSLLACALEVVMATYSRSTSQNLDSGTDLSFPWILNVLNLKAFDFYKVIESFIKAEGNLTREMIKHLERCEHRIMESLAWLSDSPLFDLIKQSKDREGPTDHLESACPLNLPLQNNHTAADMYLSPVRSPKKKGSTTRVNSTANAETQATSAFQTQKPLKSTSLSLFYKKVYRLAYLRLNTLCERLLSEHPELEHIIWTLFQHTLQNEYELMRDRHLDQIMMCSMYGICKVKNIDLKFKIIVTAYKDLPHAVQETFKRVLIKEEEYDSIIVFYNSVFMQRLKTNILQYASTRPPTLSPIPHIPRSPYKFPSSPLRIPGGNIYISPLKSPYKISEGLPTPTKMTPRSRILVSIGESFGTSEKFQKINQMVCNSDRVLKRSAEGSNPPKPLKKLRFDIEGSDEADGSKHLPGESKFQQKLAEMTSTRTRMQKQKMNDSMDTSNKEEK
In short: (§4)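 HL-60 cells exposed 48 h; proteins isolated, resolved by SDS/PAGE, transferred to PVDF and immunoblotted. Equal loading checked by re-probing the same membrane for beta-actin. Peroxidase-labelled secondary antibodies at 1:5,000.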

HL-60 [7] = experiment: Induction of apoptosis in human HL60 cells assessed as increase in p21 expression at 0.1 to 1 uM after 48 hrs by Western blot analysis; format: functional, cell-based; in short: as §4
MCF7 = experiment: Antiproliferative activity against human MCF7 cells after 72 hrs by MTT assay; format: functional, cell-based; conditions: MCF7, 72 h; in short: as §2
[8] = target: Mitogen-activated protein kinase; ERK1/ERK2 (Homo sapiens) (UniProt P27361+P28482); experiment: Activation of ERK1/2 in human HL60 cells at 0.1 to 1 uM after 48 hrs by Western blot analysis; format: cell-based; conditions: HL-60; in short: as §4
Mitogen-activated protein kinase; ERK1/ERK2 (Homo sapiens), sequence (P27361 whole entry, looked up): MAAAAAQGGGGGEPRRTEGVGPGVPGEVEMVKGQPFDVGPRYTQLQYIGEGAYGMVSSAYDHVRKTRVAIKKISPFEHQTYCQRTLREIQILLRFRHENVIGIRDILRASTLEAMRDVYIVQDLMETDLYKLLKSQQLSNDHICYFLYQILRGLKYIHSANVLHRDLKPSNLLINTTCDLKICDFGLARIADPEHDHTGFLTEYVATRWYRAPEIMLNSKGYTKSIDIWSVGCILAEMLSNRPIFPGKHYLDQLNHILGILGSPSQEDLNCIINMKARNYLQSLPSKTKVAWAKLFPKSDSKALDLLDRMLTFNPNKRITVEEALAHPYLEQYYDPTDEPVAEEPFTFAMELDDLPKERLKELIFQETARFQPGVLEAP
Mitogen-activated protein kinase; ERK1/ERK2 (Homo sapiens), sequence (P28482 whole entry, looked up): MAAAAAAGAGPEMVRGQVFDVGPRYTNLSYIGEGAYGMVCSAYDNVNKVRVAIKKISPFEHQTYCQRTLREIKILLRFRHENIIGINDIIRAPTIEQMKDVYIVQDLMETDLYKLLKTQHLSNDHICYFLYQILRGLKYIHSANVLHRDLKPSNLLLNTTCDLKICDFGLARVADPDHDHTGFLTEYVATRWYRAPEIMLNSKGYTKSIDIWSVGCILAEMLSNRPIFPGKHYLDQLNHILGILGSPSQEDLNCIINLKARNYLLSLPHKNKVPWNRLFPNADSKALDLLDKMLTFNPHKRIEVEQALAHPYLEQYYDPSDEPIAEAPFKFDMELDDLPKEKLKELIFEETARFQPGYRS

HL-60 [9] = experiment: Induction of apoptosis in human HL60 cells assessed as increase in Bax expression at 0.1 to 1 uM after 48 hrs by Western blot analysis; format: functional, cell-based; in short: as §4
[10] = Cell cycle arrest in human HL60 cells assessed as accumulation at G0/G1 phase at 0.1 to 1 uM after 8 to 48 hrs by propidium iodide staining based flow cytometry; format: functional; conditions: HL-60
In short: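 HL-60 cells treated 8 and 48 h, washed in PBS, fixed in 70% ethanol and stored at -20°C. Then RNase (10 µg/ml) 30 min at 37°C, propidium iodide (5 µg/ml) 30 min, and cell-cycle distribution read by flow cytometry.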

HL-60 [11] = experiment: as §1; format: functional, cell-based; in short: as §2
L929 = experiment: Antiproliferative activity against mouse L929 cells after 72 hrs by MTT assay; format: functional, cell-based; conditions: L929, 72 h; in short: as §2
[12] = Antiproliferative activity against human HL60 cells measured at 6 hrs by MTT assay; format: functional, cell-based; conditions: HL-60, 6 h
In short: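 Exposure-time series in HL-60 cells: compound present for 3, 6, 24, 48 or 72 h, viability then read by MTT. IC50 is concentration killing 50% of cells relative to untreated culture.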

[13] = target: T2, Endonuclease G, mitochondrial (Homo sapiens) (UniProt Q14249); experiment: Activation of endonuclease G in human HL60 cells at 0.1 to 1 uM after 48 hrs by Western blot analysis; format: cell-based; conditions: HL-60; in short: as §4
T2 sequence (whole entry): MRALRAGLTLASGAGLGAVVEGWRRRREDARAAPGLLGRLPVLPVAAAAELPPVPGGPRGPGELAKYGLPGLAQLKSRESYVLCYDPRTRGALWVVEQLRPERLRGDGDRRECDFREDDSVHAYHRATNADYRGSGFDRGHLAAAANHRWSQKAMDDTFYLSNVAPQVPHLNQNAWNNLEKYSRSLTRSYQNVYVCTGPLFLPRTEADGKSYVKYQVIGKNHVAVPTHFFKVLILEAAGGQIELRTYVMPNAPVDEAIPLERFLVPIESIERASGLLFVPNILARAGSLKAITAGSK

[14] = target: T3, c-Jun N-terminal kinase, JNK (Homo sapiens) (UniProt P45983+P53779+P45984); experiment: Inhibition of JNK phosphorylation in human HL60 cells at 0.1 to 1 uM after 48 hrs by Western blot analysis; format: cell-based; conditions: HL-60; in short: as §4
[15] = target: T3, c-Jun N-terminal kinase, JNK (Homo sapiens); experiment: Inhibition of JNK in human HL60 cells assessed as increase in phosphorylated STAT3 expression at 0.1 to 1 uM after 48 hrs by Western blot analysis; format: cell-based; conditions: HL-60; in short: as §4
[16] = Antiproliferative activity against mouse KS483 cells after 72 hrs by MTT assay; format: cell-based; conditions: KS483, 72 h; in short: as §2
HL-60 [17] = experiment: Induction of apoptosis in human HL60 cells assessed as decrease in Bcl-XL expression at 0.1 to 1 uM after 48 hrs by Western blot analysis; format: functional, cell-based; in short: as §4
HL-60 [18] = experiment: Cytotoxicity against human HL60 cells assessed as reduction in cell survival up to 1 uM treated for 30 mins with ROS scavenger ascorbic acid measured after 72 hrs by MTT assay; format: functional, cell-based
HL60/ADR [19] = experiment: Cytotoxicity against human HL60/ADR cells assessed as reduction in cell survival up to 1 uM treated for 30 mins with ROS scavenger ascorbic acid measured after 72 hrs by MTT assay; format: functional, cell-based
HL60/ADR [20] = experiment: Cytotoxicity against human HL60/ADR cells assessed as reduction in cell survival up to 1 uM treated for 30 mins with ROS scavenger N-acetylcysteine measured after 72 hrs by MTT assay; format: functional, cell-based
HL60/ADR [21] = experiment: (§5) Antiproliferative activity against human HL60/ADR cells after 72 hrs by MTT assay; format: functional, cell-based; in short: as §2
[22] = as §5; format: functional, cell-based; in short: as §2
[23] = Antiproliferative activity against HEK293T cells after 72 hrs by MTT assay; format: cell-based; conditions: Homo sapiens, HEK-293T; in short: as §2
HL-60 [24] = experiment: Induction of apoptosis in human HL60 cells assessed as decrease in cyclinD3 expression at 0.1 to 1 uM after 48 hrs by Western blot analysis; format: functional, cell-based; in short: as §4
[25] = target: MAP kinase p38 (Homo sapiens) (UniProt O15264+Q15759+Q16539+P53778); experiment: Induction of MAPK p38 phosphorylation in human HL60 cells at 0.1 to 1 uM after 48 hrs by Western blot analysis; format: cell-based; conditions: HL-60; in short: as §4
HL-60 [26] = experiment: Cytotoxicity against human HL60 cells assessed as reduction in cell survival up to 1 uM treated for 30 mins with ROS scavenger N-acetylcysteine measured after 72 hrs by MTT assay; format: functional, cell-based
HL-60 [27] = experiment: Induction of apoptosis in human HL60 cells assessed as increase in CDK1 expression at 0.1 to 1 uM after 48 hrs by Western blot analysis; format: functional, cell-based; in short: as §4

SMILES: CN1C(=O)/C(=C/N2N=C(c3ccccc3)CC2c2ccccc2O)SC1=S (centres undefined)
- IC50 [1]: 2880 nM
- IC50 [2]: 341 nM

SMILES: CC(=O)Oc1ccc(N2C(=O)/C(=C/N3N=C(c4ccc(Cl)cc4)CC3c3ccc(Cl)cc3)SC2=S)cc1 (centres undefined)
- IC50 [1]: > 10000 nM
- IC50 [2]: > 10000 nM

SMILES: O=C1NC(=S)/C(=C/N2N=C(c3ccc4ccccc4c3)CC2c2ccc(Cl)cc2)S1 (centres undefined)
- IC50 [1]: 156 nM
- IC50 [2]: > 10000 nM

- IC50 (Jurkat): 1100 nM
- IC50 (L1210): 700 nM
- inhibition [6]: Active
- IC50 (MCF7): 8300 nM
- Activity [8]: Active
- Activity [13]: Active
- inhibition [14]: Active
- inhibition [15]: Active
- Activity [25]: Active
SMILES: CC(=O)Oc1cccc(N2C(=O)/C(=C/N3N=C(c4ccccc4)CC3c3ccccc3O)SC2=S)c1 (centres undefined)
- Activity (HL-60 [3]): tde
- Activity (HL-60 [4]): Active
- Activity (HL60/ADR [5]): tde
- Activity (HL-60 [7]): Active
- Activity (HL-60 [9]): Active
- Activity [10]: Active
- Activity (HL-60 [11]): Dose-dependent effect
- IC50 [1]: 118 nM
- IC50 (L929): > 10000 nM
- IC50 [12]: 500 nM
- IC50 [16]: > 10000 nM
- Activity (HL-60 [17]): Active
- Activity (HL-60 [18]): inactive
- Activity (HL60/ADR [19]): inactive
- Activity (HL60/ADR [20]): inactive
- Activity (HL60/ADR [21]): Dose-dependent effect
- IC50 [22]: 1000 nM
- IC50 [23]: > 10000 nM
- Activity (HL-60 [24]): Active
- IC50 [2]: > 10000 nM
- Activity (HL-60 [26]): inactive
- Activity (HL-60 [27]): Active

SMILES: CC(=O)Oc1cccc(N2C(=O)/C(=C/N3N=C(c4ccc5ccccc5c4)CC3c3ccc(Cl)cc3)SC2=S)c1 (centres undefined)
- IC50 [1]: 1020 nM
- IC50 [2]: 2390 nM

SMILES: O=C1/C(=C/N2N=C(c3ccccc3)CC2c2ccccc2O)SC(=S)N1c1cccc(C(F)(F)F)c1 (centres undefined)
- IC50 [1]: > 10000 nM
- IC50 [2]: > 10000 nM

SMILES: CC(=O)Oc1ccc(N2C(=O)/C(=C/N3N=C(c4ccc5ccccc5c4)CC3c3ccccc3O)SC2=S)cc1 (centres undefined)
- IC50 [1]: 500 nM
- IC50 [2]: > 10000 nM

SMILES: O=C1NC(=S)/C(=C/N2N=C(c3ccccc3)CC2c2ccccc2O)S1 (centres undefined)
- IC50 [1]: 990 nM
- IC50 [2]: 7870 nM

SMILES: CCN1C(=O)/C(=C/N2N=C(c3ccccc3)CC2c2ccccc2O)SC1=S (centres undefined)
- IC50 [1]: > 10000 nM
- IC50 [2]: > 10000 nM

SMILES: COc1ccc(C2CC(c3ccc4ccccc4c3)=NN2/C=C2\SC(=S)N(c3ccc(OC(C)=O)cc3)C2=O)cc1 (centres undefined)
- IC50 [1]: > 10000 nM
- IC50 [2]: 1100 nM
